Calls of active or inactive are those of the source. Unless noted, no cut-off for these calls is given here.
Tests used:
Mus musculus [1] = experiment: Anticonvulsant activity in ip dosed CD1 mouse assessed as protection against subcutaneous pentylenetetrazole-induced seizures and measured after 4 hrs; assay type: functional; conditions: CD1, 4 h, read-out: MED
Summary of the method: (§1)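 Mice were screened after intraperitoneal doses of 30, 100 and 300 mg/kg in the maximal electroshock and subcutaneous pentylenetetrazole tests, examined at 0.5 and 4 h. The value recorded is the minimum dose showing activity. No activity up to 300 mg/kg is scored as absent.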

Mus musculus [2] = experiment: Anticonvulsant activity in CD1 mouse assessed as protection against 50 mA current-induced seizure at 300 mg/kg, ip and measured after 4 hrs by maximal electroshock seizure test; assay type: functional, organism-based; summary of the method: as §1
Mus musculus [3] = experiment: Anticonvulsant activity in CD1 mouse assessed as protection against subcutaneous pentylenetetrazole-induced seizures at 300 mg/kg, ip and measured after 0.5 hrs; assay type: functional, organism-based; summary of the method: as §1
[4] = Neurotoxicity in ip dosed CD1 mouse model by rotarod test; assay type: toxicity, organism-based; conditions: in vivo
Mus musculus [5] = experiment: Anticonvulsant activity in ip dosed CD1 mouse assessed as time to peak effect on protection against 50 mA current-induced seizures; assay type: functional
Summary of the method: (§2)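 Median effective doses were quantified in the maximal electroshock, subcutaneous pentylenetetrazole and 6 Hz tests after intraperitoneal dosing in mice or oral dosing in rats, at the time of peak effect. ED50 values are reported with ranges in parentheses.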

Mus musculus [6] = experiment: Potency index, ratio of phenytoin ED50 to compound ED50 for anticonvulsant activity protection against subcutaneous pentylenetetrazole-induced seizures in ip dosed CD1 mouse; assay type: functional
[7] = Neurotoxicity in CD1 mouse at 300 mg/kg, ip and measured after 4 hrs hrs by rotarod test; assay type: toxicity, organism-based; conditions: in vivo
Summary of the method: (§3)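 Mice dosed intraperitoneally at 30, 100 and 300 mg/kg, then tested on the rotarod at 0.5 h and 4 h. The value recorded is the minimum dose at which neurotoxicity appeared. A dash means no neurotoxicity at the top dose of 300 mg/kg.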

Mus musculus [8] = experiment: Anticonvulsant activity in ip dosed CD1 mouse assessed as protection against subcutaneous pentylenetetrazole-induced seizures; assay type: functional; summary of the method: as §2
[9] = Neurotoxicity in ip dosed CD1 mouse assessed as time to peak effect by rotarod test; assay type: toxicity, organism-based; conditions: in vivo
Mus musculus [10] = experiment: Anticonvulsant activity in ip dosed CD1 mouse assessed as time to peak effect on protection against 32 mA current-induced seizure by 6 Hz psychomotor seizure test; assay type: functional; summary of the method: as §2
Mus musculus [11] = experiment: Anticonvulsant activity in ip dosed CD1 mouse assessed as time to peak effect on protection against subcutaneous pentylenetetrazole-induced seizures; assay type: functional; summary of the method: as §2
[12] = Neurotoxicity in ip dosed CD1 mouse and measured after 0.5 hrs by rotarod test; assay type: toxicity, organism-based; conditions: in vivo; summary of the method: as §3
[13] = Protection index, ratio of TD50 for neurotoxicity in ip dosed CD1 mouse by rotarod test to ED50 for anticonvulsant activity in ip dosed CD1 mouse model of subcutaneous PTZ-induced seizures; assay type: toxicity, organism-based; conditions: in vivo, read-out: Ratio TD50/ED50
Mus musculus [14] = experiment: Anticonvulsant activity in CD1 mouse assessed as protection against 50 mA current-induced seizure at 300 mg/kg, ip and measured after 0.5 hrs by maximal electroshock seizure test; assay type: functional, organism-based; summary of the method: as §1
[15] = Neurotoxicity in CD1 mouse at 50 mg/kg, ip measured after 2 hrs by rotarod test; conditions: in vivo
[16] = Neurotoxicity in Sprague-Dawley rat at 30 mg/kg, po measured after 4 hr by rotarod test; assay type: toxicity, organism-based; conditions: in vivo
Summary of the method: (§4)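 Rats given one oral dose of 30 mg/kg and tested on the rotarod at 0.25, 0.5, 1, 2, 4 and 6 h.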

Rattus norvegicus [17] = experiment: Anticonvulsant activity in Sprague-Dawley rat assessed as protection against 150 mA current-induced seizure at 30 mg/kg, po measured after 15 mins by maximal electroshock seizure test; assay type: functional, organism-based
Summary of the method: (§5)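 Rats received 30 mg/kg orally and were given maximal electroshock at 0.25, 0.5, 1, 2, 4 and 6 h. Read-out is the number of rats protected out of four.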

Mus musculus [18] = experiment: Anticonvulsant activity in ip dosed CD1 mouse assessed as protection against 50 mA current-induced seizure and measured after 0.5 hrs by maximal electroshock seizure test; assay type: functional; conditions: read-out: MED; summary of the method: as §1
[19] = Neurotoxicity in Sprague-Dawley rat at 30 mg/kg, po measured after 15 mins by rotarod test; assay type: toxicity, organism-based; conditions: in vivo, 0.25 h; summary of the method: as §4
Mus musculus [20] = experiment: Anticonvulsant activity in CD1 mouse assessed as protection against 32 mA current-induced seizure at 50 mg/kg, ip measured after 4 hrs by 6 Hz psychomotor seizure test
Rattus norvegicus [21] = experiment: Anticonvulsant activity in Sprague-Dawley rat assessed as protection against 150 mA current-induced seizure at 30 mg/kg, po measured after 4 hrs by maximal electroshock seizure test; assay type: functional, organism-based; summary of the method: as §5
[22] = Neurotoxicity in CD1 mouse at 50 mg/kg, ip measured after 1 hr by rotarod test; conditions: in vivo
Rattus norvegicus [23] = experiment: Anticonvulsant activity in Sprague-Dawley rat assessed as protection against 150 mA current-induced seizure at 30 mg/kg, po measured after 30 mins by maximal electroshock seizure test; assay type: functional, organism-based; summary of the method: as §5
[24] = Neurotoxicity in CD1 mouse at 50 mg/kg, ip measured after 15 mins by rotarod test; conditions: in vivo, 0.25 h
[25] = Neurotoxicity in CD1 mouse at 50 mg/kg, ip measured after 4 hrs by rotarod test; conditions: in vivo
Mus musculus [26] = experiment: Anticonvulsant activity in ip dosed CD1 mouse assessed as protection against 50 mA current-induced seizure and measured after 4 hrs by maximal electroshock seizure test; assay type: functional; conditions: read-out: MED; summary of the method: as §1
[27] = Neurotoxicity in Sprague-Dawley rat at 30 mg/kg, po measured after 30 mins by rotarod test; assay type: toxicity, organism-based; conditions: in vivo, 0.5 h; summary of the method: as §4
[28] = Neurotoxicity in Sprague-Dawley rat at 30 mg/kg, po measured after 1 hr by rotarod test; assay type: toxicity, organism-based; conditions: in vivo; summary of the method: as §4
Mus musculus [29] = experiment: Anticonvulsant activity in CD1 mouse assessed as protection against subcutaneous pentylenetetrazole-induced seizures at 300 mg/kg, ip and measured after 4 hrs; assay type: functional, organism-based; summary of the method: as §1
[30] = Neurotoxicity in CD1 mouse at 50 mg/kg, ip measured after 30 mins by rotarod test; conditions: in vivo, 0.5 h
[31] = Neurotoxicity in CD1 mouse at 300 mg/kg, ip and measured after 0.5 hrs by rotarod test; assay type: toxicity, organism-based; conditions: in vivo; summary of the method: as §3
[32] = Neurotoxicity in Sprague-Dawley rat at 30 mg/kg, po measured after 2 hr by rotarod test; assay type: toxicity, organism-based; conditions: in vivo; summary of the method: as §4
Rattus norvegicus [33] = experiment: Anticonvulsant activity in po dosed Sprague-Dawley rat assessed as time to peak effect on protection against 150 mA current-induced seizures; assay type: functional; summary of the method: as §2
[34] = Neurotoxicity in po dosed Sprague-Dawley rat assessed as time to peak effect by rotarod test; assay type: toxicity, organism-based; conditions: in vivo
[35] = Protection index, ratio of TD50 for neurotoxicity in po dosed Sprague-Dawley rat by rotarod test to ED50 for anticonvulsant activity in po dosed Sprague-Dawley rat by maximal electroshock seizure test; assay type: toxicity, organism-based; conditions: in vivo, read-out: Ratio TD50/ED50
Mus musculus [36] = experiment: Anticonvulsant activity in ip dosed CD1 mouse assessed as protection against 32 mA current-induced seizure by 6 Hz psychomotor seizure test; assay type: functional; summary of the method: as §2
Rattus norvegicus [37] = experiment: Anticonvulsant activity in po dosed Sprague-Dawley rat assessed as time to peak effect on protection against 32 mA current-induced seizure by 6 Hz psychomotor seizure test; assay type: functional
[38] = Neurotoxicity in ip dosed CD1 mouse and measured after 4 hrs by rotarod test; assay type: toxicity, organism-based; conditions: in vivo; summary of the method: as §3
Rattus norvegicus [39] = experiment: Anticonvulsant activity in po dosed Sprague-Dawley rat assessed as time to peak effect on protection against subcutaneous pentylenetetrazole-induced seizures; assay type: functional
Rattus norvegicus [40] = experiment: Anticonvulsant activity in po dosed Sprague-Dawley rat assessed as protection against subcutaneous pentylenetetrazole-induced seizures; assay type: functional
[41] = Neurotoxicity in po dosed Sprague-Dawley rat model by rotarod test; assay type: toxicity, organism-based; conditions: in vivo
Summary of the method: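 Rats dosed orally; neurotoxicity scored on the rotarod. Screening used a fixed 30 mg/kg, with animals checked at 0.25, 0.5, 1, 2, 4 and 6 h; the reading is the number of four rats showing neurotoxicity. In quantitative runs, a median toxic dose (TD50, mg/kg) was determined after oral dosing at the time of peak effect.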

[42] = Protection index, ratio of TD50 for neurotoxicity in ip dosed CD1 mouse by rotarod test to ED50 for anticonvulsant activity in ip dosed CD1 mouse by maximal electroshock seizure test; assay type: toxicity, organism-based; conditions: in vivo, read-out: Ratio TD50/ED50
[43] = Neurotoxicity in Sprague-Dawley rat at 30 mg/kg, po measured after 6 hrs hr by rotarod test; assay type: toxicity, organism-based; conditions: in vivo; summary of the method: as §4
Rattus norvegicus [44] = experiment: Anticonvulsant activity in Sprague-Dawley rat assessed as protection against 150 mA current-induced seizure at 30 mg/kg, po measured after 1 hr by maximal electroshock seizure test; assay type: functional, organism-based; summary of the method: as §5
Rattus norvegicus [45] = experiment: Anticonvulsant activity in Sprague-Dawley rat assessed as protection against 150 mA current-induced seizure at 30 mg/kg, po measured after 2 hrs by maximal electroshock seizure test; assay type: functional, organism-based; summary of the method: as §5

Compound | MED (Mus musculus [3]) | Time (Mus musculus [5]) [h] | Activity [7] | ED50 (Mus musculus [8]) [mg/kg] | Time [9] [h] | Time (Mus musculus [10]) [h] | Time (Mus musculus [11]) [h] | minimal neurotoxic dose [12] [mg/kg] | Activity (Mus musculus [14]) | Activity [16] | Activity (Rattus norvegicus [17]) | minimal effective dose (Mus musculus [18]) [mg/kg] | Activity [19] | Activity (Rattus norvegicus [21]) | Activity (Rattus norvegicus [23]) | minimal effective dose (Mus musculus [26]) [mg/kg] | Activity [27] | Activity [28] | Activity (Mus musculus [29]) | Activity [31] | further results
CC(C)C1(C(C)C)NC(=O)N(CN2CCN(CCc3ccccc3)CC2)C1=O | inactive | 4 | Non-Toxic | 89.4 | 4 | 4 | 4 | 300 | inactive |  |  |  |  |  |  |  |  |  |  |  | minimal effective dose (Mus musculus [1]): 100 mg/kg; Activity (Mus musculus [2]): inactive; TD50 [4]: > 200 mg/kg; Ratio ED50 (Mus musculus [6]): 5.5; selectivity ratio [13]: > 2.23
O=C1NC(c2ccccc2)(c2ccccc2)C(=O)N1CN1CCN(CCc2ccccc2)CC1 | inactive |  | Non-Toxic |  |  |  |  |  |  | Non-Toxic | inactive | 100 | Non-Toxic | inactive | Active | 30 | Non-Toxic | Non-Toxic | inactive | Non-Toxic | Activity [15]: Non-Toxic; Activity (Mus musculus [20]): Active; Activity [22]: Non-Toxic; Activity [24]: Non-Toxic; Activity [25]: Non-Toxic; Activity [30]: Non-Toxic; Activity [32]: Non-Toxic
O=C1NC(=O)C(c2ccccc2)(c2ccccc2)N1 [PHENYTOIN] | inactive | 1 |  | > 500 | 1 | 1 | 1 | 100 |  |  |  | 30 |  |  |  | 30 |  |  | inactive |  | Time (Rattus norvegicus [33]): 1 h; Time [34]: 1 h; selectivity ratio [35]: > 35.6; ED50 (Mus musculus [36]): > 60 mg/kg; Time (Rattus norvegicus [37]): 1 h; MTC [38]: 100 mg/kg; Time (Rattus norvegicus [39]): 1 h; ED50 (Rattus norvegicus [40]): > 500 mg/kg; TD50 [41]: > 1000 mg/kg; selectivity ratio [42]: 7.27
CC(C)C1(C(C)C)NC(=O)N(CN2CCN(c3ccccc3)CC2)C1=O | inactive |  | Non-Toxic |  |  |  |  |  | inactive | Non-Toxic | inactive |  | Non-Toxic | inactive | inactive | 300 | Non-Toxic | Non-Toxic | inactive | Non-Toxic | Activity [43]: Non-Toxic; Activity (Rattus norvegicus [44]): inactive; Activity (Rattus norvegicus [45]): inactive; Activity [32]: Non-Toxic
